Experimental data published in ChEMBL document CHEMBL1143284, “Synthesis of riccardin C and its seven analogues. Part 1: The role of their phenolic hydroxy groups as LXRalpha agonists” (Bioorg Med Chem Lett, 2009).
Calls of active or inactive are those of the source. The calls are words filed in the database; no cut-off is given here.

Experiments:
[1] = target: T1, Oxysterols receptor LXR-beta (Homo sapiens) (UniProt P55055); assay: Agonist activity at full length LXRbeta expressed in african green monkey COS1 cells co-transfected with RXRalpha assessed as increase in LXR-response element driven luciferase reporter gene transactivation at 10 to 30 uM after 24 hrs; details: COS-1
T1 sequence (whole entry): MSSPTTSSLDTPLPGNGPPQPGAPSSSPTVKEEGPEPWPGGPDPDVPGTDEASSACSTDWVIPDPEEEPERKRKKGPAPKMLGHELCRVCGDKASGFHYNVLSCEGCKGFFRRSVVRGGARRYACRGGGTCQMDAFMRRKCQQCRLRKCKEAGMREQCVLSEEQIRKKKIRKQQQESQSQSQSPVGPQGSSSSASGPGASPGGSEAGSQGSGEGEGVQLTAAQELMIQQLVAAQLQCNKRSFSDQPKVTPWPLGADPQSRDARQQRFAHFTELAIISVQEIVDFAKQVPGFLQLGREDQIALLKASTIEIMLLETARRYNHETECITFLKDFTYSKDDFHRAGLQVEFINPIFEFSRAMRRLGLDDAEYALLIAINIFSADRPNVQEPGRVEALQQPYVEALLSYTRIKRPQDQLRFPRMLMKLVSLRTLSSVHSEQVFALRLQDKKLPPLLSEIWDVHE

[2] = target: T2, Oxysterols receptor LXR-alpha (Homo sapiens) (UniProt Q13133); assay: Agonist activity at full length LXRalpha expressed in african green monkey COS1 cells co-transfected with RXRalpha assessed as increase in LXR-response element driven luciferase reporter gene transactivation at 10 to 30 uM after 24 hrs; details: COS-1
T2 sequence (whole entry): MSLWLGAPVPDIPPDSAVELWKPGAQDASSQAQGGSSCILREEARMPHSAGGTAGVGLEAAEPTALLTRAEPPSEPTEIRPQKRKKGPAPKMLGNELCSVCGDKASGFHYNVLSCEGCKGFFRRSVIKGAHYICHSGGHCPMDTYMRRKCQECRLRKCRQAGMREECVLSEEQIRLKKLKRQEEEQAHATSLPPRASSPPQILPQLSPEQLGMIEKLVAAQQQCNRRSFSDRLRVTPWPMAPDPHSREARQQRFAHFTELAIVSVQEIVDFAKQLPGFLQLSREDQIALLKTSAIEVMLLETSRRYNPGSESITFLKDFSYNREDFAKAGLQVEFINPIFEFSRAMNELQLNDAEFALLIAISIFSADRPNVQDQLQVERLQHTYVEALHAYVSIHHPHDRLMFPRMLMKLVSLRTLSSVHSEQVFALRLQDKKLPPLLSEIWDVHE

[3] = target: T1, Oxysterols receptor LXR-beta (Homo sapiens); assay: Activation of full length LXRbeta expressed in african green monkey COS7 cells co-transfected with RXRalpha assessed as increase in LXR-response element driven luciferase reporter gene transactivation after 24 hrs; type: cell-based; details: COS-7
Outline: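 Transient LXR/RXRα luciferase reporter assay in COS cells with β-galactosidase as internal control. Cells treated 24 h with test compounds at 10 or 30 μM, or TO901317 at 100 nM, in the presence of compactin to deplete endogenous LXR ligands. Luciferase activity in cell extracts normalized to β-galactosidase and expressed as fold induction over vehicle-treated cells.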

Row | Activity [1] | Activity [2] | Activity [3] | Compound
1 | inactive | inactive | – | COc1ccc2c(c1)CCc1ccc(cc1)Oc1cc(ccc1O)CCc1ccc-2c(O)c1
2 | inactive | inactive | – | COc1ccc2c(c1)CCc1ccc(cc1)Oc1cc(ccc1OC)CCc1ccc-2c(OC)c1
3 | inactive | inactive | – | COc1ccc2cc1Oc1ccc(cc1)CCc1cc(O)ccc1-c1ccc(cc1OC)CC2
4 | inactive | inactive | – | COc1ccc2cc1Oc1ccc(cc1)CCc1cc(O)ccc1-c1ccc(cc1O)CC2
5 | inactive | inactive | – | COc1ccc2c(c1)CCc1ccc(cc1)Oc1cc(ccc1O)CCc1ccc-2c(OC)c1
6 | inactive | inactive | – | COc1cc2ccc1-c1ccc(O)cc1CCc1ccc(cc1)Oc1cc(ccc1O)CC2
7 | – | – | inactive | Oc1ccc2c(c1)CCc1ccc(cc1)Oc1cc(ccc1O)CCc1ccc-2c(O)c1
8 | inactive | inactive | – | COc1ccc2c(c1)CCc1ccc(cc1)Oc1cc(ccc1OC)CCc1ccc-2c(O)c1
